Reference: ChEMBL document CHEMBL4814000, “Discovery of β-carboline-(phenylsulfonyl)furoxan hybrids as potential anti-breast cancer agents” (Bioorg Med Chem Lett, 2021)
The source made the active and inactive calls. The rule behind the calls is not given here.

How the values were obtained:
MCF7 = test: Antiproliferative activity against human MCF7 cells assessed as reduction in cell viability incubated for 72 hrs by CCK-8 assay; format: functional, cell-based; details: MCF7, 72 h
Procedure, shortened: (§1)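 CCK-8 viability assay on MCF-7 or MDA-MB-231 cells after 72 h compound exposure; IC50 taken as half inhibitory concentration, reported as mean ± SD of three independent experiments.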

MDA-MB-231 = test: Antiproliferative activity against human MDA-MB-231 cells assessed as reduction in cell viability incubated for 72 hrs by CCK-8 assay; format: functional, cell-based; details: MDA-MB-231, 72 h; procedure, shortened: as §1
[1] = Nitric oxide releasing activity assessed as amount of NO release measured up to 24 hrs by Griess assay; format: functional; details: time hrs <=24
Procedure, shortened: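 Griess assay measuring NO released by compounds in vitro over time; values are averages of three independent experiments.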

**Q.** With COc1ccc(-c2nc(C(=O)NCC(C)Oc3no[n+]([O-])c3S(=O)(=O)c3ccccc3)cc3c2[nH]c2ccccc23)cc1 (centres undefined) as the compound, how does the IC50 (MCF7) read?
**A.** Its IC50 is 1.56 µM.

**Q.** And the IC50 (MDA-MB-231)?
**A.** Its IC50 is 2.27 µM.

**Q.** What about the Activity [1] of the same compound?
**A.** Its Activity is “Active”.

**Q.** Which results are given for COc1ccc2c(c1)[nH]c1c(C)nccc12 [HARMINE]?
**A.** IC50 (MCF7): 16.9 µM; IC50 (MDA-MB-231): 21.9 µM

**Q.** For O=C(OCCCCOc1no[n+]([O-])c1S(=O)(=O)c1ccccc1)c1cc2c(cn1)[nH]c1ccccc12, which IC50 (MCF7) is on record?
**A.** The IC50 was 9.57 µM.

**Q.** And the IC50 (MDA-MB-231)?
**A.** The IC50 was 12.5 µM.

**Q.** Which results are given for CC(CNC(=O)c1cc2c(cn1)[nH]c1ccccc12)Oc1no[n+]([O-])c1S(=O)(=O)c1ccccc1 (centres undefined)?
**A.** IC50 (MCF7): 6.94 µM; IC50 (MDA-MB-231): 5.97 µM

**Q.** Which results are given for O=C(OCCCOc1no[n+]([O-])c1S(=O)(=O)c1ccccc1)c1cc2c(cn1)[nH]c1ccccc12?
**A.** IC50 (MCF7): 4.64 µM; IC50 (MDA-MB-231): 7.96 µM

**Q.** Which IC50 (MCF7) does the source give for COc1ccc(-c2nc(C(=O)OCCOCCOc3no[n+]([O-])c3S(=O)(=O)c3ccccc3)cc3c2[nH]c2ccccc23)cc1 here?
**A.** The IC50 was 3.92 µM.

**Q.** What about the IC50 (MDA-MB-231) of the same compound?
**A.** The IC50 was 2.53 µM.

**Q.** Which IC50 (MCF7) does the source give for O=C(OCCOc1no[n+]([O-])c1S(=O)(=O)c1ccccc1)c1cc2c(cn1)[nH]c1ccccc12 here?
**A.** The IC50 was 11.5 µM.

**Q.** And the IC50 (MDA-MB-231)?
**A.** Its IC50 is 9.56 µM.

**Q.** What does the source list for O=C(OCCCCCCOc1no[n+]([O-])c1S(=O)(=O)c1ccccc1)c1cc2c(cn1)[nH]c1ccccc12?
**A.** IC50 (MCF7): 13.7 µM; IC50 (MDA-MB-231): 8.87 µM

**Q.** For Cc1nc(C(=O)O)cc2c1[nH]c1ccccc12 [HARMAN-3-CARBOXYLIC ACID], which IC50 (MCF7) is on record?
**A.** The IC50 was 19.2 µM.

**Q.** And the IC50 (MDA-MB-231)?
**A.** The IC50 was 22.6 µM.

**Q.** Which IC50 (MCF7) does the source give for O=C(OCCOCCOc1no[n+]([O-])c1S(=O)(=O)c1ccccc1)c1cc2c(cn1)[nH]c1ccccc12 here?
**A.** Its IC50 is 19 µM.

**Q.** And the IC50 (MDA-MB-231)?
**A.** Its IC50 is 15.8 µM.

**Q.** Which IC50 (MCF7) does the source give for Cc1nc(C(=O)OCCCCCCOc2no[n+]([O-])c2S(=O)(=O)c2ccccc2)cc2c1[nH]c1ccccc12 here?
**A.** The IC50 was 6.85 µM.

**Q.** And the IC50 (MDA-MB-231)?
**A.** Its IC50 is 5.75 µM.

**Q.** Which IC50 (MCF7) does the source give for COc1ccc(-c2nc(C(=O)OCCCCOc3no[n+]([O-])c3S(=O)(=O)c3ccccc3)cc3c2[nH]c2ccccc23)cc1 here?
**A.** Its IC50 is 2.92 µM.

**Q.** What about the IC50 (MDA-MB-231) of the same compound?
**A.** Its IC50 is 4.26 µM.

**Q.** For O=C(NCCCOc1no[n+]([O-])c1S(=O)(=O)c1ccccc1)c1cc2c(cn1)[nH]c1ccccc12, which IC50 (MCF7) is on record?
**A.** Its IC50 is 4.64 µM.

**Q.** And the IC50 (MDA-MB-231)?
**A.** Its IC50 is 7.5 µM.

**Q.** Which results are given for COc1ccc(-c2nc(C(=O)OCC#CCOc3no[n+]([O-])c3S(=O)(=O)c3ccccc3)cc3c2[nH]c2ccccc23)cc1?
**A.** IC50 (MCF7): 2.35 µM; IC50 (MDA-MB-231): 1.16 µM

**Q.** Which IC50 (MCF7) does the source give for Cc1nc(C(=O)NCC(C)Oc2no[n+]([O-])c2S(=O)(=O)c2ccccc2)cc2c1[nH]c1ccccc12 (centres undefined) here?
**A.** Its IC50 is 3.8 µM.

**Q.** What about the IC50 (MDA-MB-231) of the same compound?
**A.** Its IC50 is 2.2 µM.

**Q.** For COc1ccc(-c2nc(C(=O)OCCCOc3no[n+]([O-])c3S(=O)(=O)c3ccccc3)cc3c2[nH]c2ccccc23)cc1, which IC50 (MCF7) is on record?
**A.** The IC50 was 3.49 µM.

**Q.** And the IC50 (MDA-MB-231)?
**A.** Its IC50 is 2.86 µM.

**Q.** With COc1ccc(-c2nc(C(=O)NCCOc3no[n+]([O-])c3S(=O)(=O)c3ccccc3)cc3c2[nH]c2ccccc23)cc1 as the compound, how does the IC50 (MCF7) read?
**A.** Its IC50 is 1.45 µM.

**Q.** What about the IC50 (MDA-MB-231) of the same compound?
**A.** Its IC50 is 0.87 µM.

**Q.** What about the Activity [1] of the same compound?
**A.** Its Activity is “Active”.

**Q.** Which IC50 (MCF7) does the source give for Cc1nc(C(=O)NCCCOc2no[n+]([O-])c2S(=O)(=O)c2ccccc2)cc2c1[nH]c1ccccc12 here?
**A.** The IC50 was 2.97 µM.

**Q.** What about the IC50 (MDA-MB-231) of the same compound?
**A.** Its IC50 is 1.62 µM.

**Q.** What does the source list for O=C(O)c1cc2c(cn1)[nH]c1ccccc12?
**A.** IC50 (MCF7): > 30 µM; IC50 (MDA-MB-231): > 30 µM

**Q.** Which IC50 (MCF7) does the source give for COc1ccc(-c2nc(C(=O)OCCCCCCOc3no[n+]([O-])c3S(=O)(=O)c3ccccc3)cc3c2[nH]c2ccccc23)cc1 here?
**A.** Its IC50 is 5.36 µM.

**Q.** What about the IC50 (MDA-MB-231) of the same compound?
**A.** Its IC50 is 2.98 µM.

**Q.** What about the Activity [1] of the same compound?
**A.** The Activity was “Active”.

**Q.** With COc1ccc(-c2nc(C(=O)N3CCN(CCOc4no[n+]([O-])c4S(=O)(=O)c4ccccc4)CC3)cc3c2[nH]c2ccccc23)cc1 as the compound, how does the IC50 (MCF7) read?
**A.** The IC50 was 1.33 µM.

**Q.** And the IC50 (MDA-MB-231)?
**A.** Its IC50 is 0.92 µM.

**Q.** What about the Activity [1] of the same compound?
**A.** Its Activity is “Active”.

**Q.** For O=C(OCC#CCOc1no[n+]([O-])c1S(=O)(=O)c1ccccc1)c1cc2c(cn1)[nH]c1ccccc12, which IC50 (MCF7) is on record?
**A.** Its IC50 is 5.27 µM.

**Q.** And the IC50 (MDA-MB-231)?
**A.** The IC50 was 5.89 µM.

**Q.** Which IC50 (MCF7) does the source give for Cc1nc(C(=O)OCC#CCOc2no[n+]([O-])c2S(=O)(=O)c2ccccc2)cc2c1[nH]c1ccccc12 here?
**A.** Its IC50 is 8.86 µM.

**Q.** And the IC50 (MDA-MB-231)?
**A.** The IC50 was 6.91 µM.

**Q.** With O=S(=O)(c1ccccc1)c1no[n+]([O-])c1S(=O)(=O)c1ccccc1 as the compound, how does the IC50 (MCF7) read?
**A.** The IC50 was 3.92 µM.

**Q.** What about the IC50 (MDA-MB-231) of the same compound?
**A.** Its IC50 is 4.84 µM.

**Q.** Which IC50 (MCF7) does the source give for Cc1nc(C(=O)OCCOc2no[n+]([O-])c2S(=O)(=O)c2ccccc2)cc2c1[nH]c1ccccc12 here?
**A.** Its IC50 is 4.58 µM.

**Q.** What about the IC50 (MDA-MB-231) of the same compound?
**A.** Its IC50 is 7.46 µM.

**Q.** Which IC50 (MCF7) does the source give for O=C(NCCOc1no[n+]([O-])c1S(=O)(=O)c1ccccc1)c1cc2c(cn1)[nH]c1ccccc12 here?
**A.** The IC50 was 7.53 µM.

**Q.** And the IC50 (MDA-MB-231)?
**A.** The IC50 was 6.75 µM.

**Q.** What does the source list for Cc1nc(C(=O)N2CCN(CCOc3no[n+]([O-])c3S(=O)(=O)c3ccccc3)CC2)cc2c1[nH]c1ccccc12?
**A.** IC50 (MCF7): 3.29 µM; IC50 (MDA-MB-231): 3.47 µM

**Q.** Which IC50 (MCF7) does the source give for Cc1nc(C(=O)OCCCCOc2no[n+]([O-])c2S(=O)(=O)c2ccccc2)cc2c1[nH]c1ccccc12 here?
**A.** Its IC50 is 4.28 µM.

**Q.** What about the IC50 (MDA-MB-231) of the same compound?
**A.** Its IC50 is 4.54 µM.

**Q.** For COc1ccc(-c2nc(C(=O)OCCOc3no[n+]([O-])c3S(=O)(=O)c3ccccc3)cc3c2[nH]c2ccccc23)cc1, which IC50 (MCF7) is on record?
**A.** The IC50 was 4.8 µM.

**Q.** And the IC50 (MDA-MB-231)?
**A.** The IC50 was 3.59 µM.

**Q.** And the Activity [1]?
**A.** The Activity was “Active”.

**Q.** For Cc1nc(C(=O)NCCOc2no[n+]([O-])c2S(=O)(=O)c2ccccc2)cc2c1[nH]c1ccccc12, which IC50 (MCF7) is on record?
**A.** The IC50 was 4.96 µM.

**Q.** And the IC50 (MDA-MB-231)?
**A.** Its IC50 is 3.84 µM.

**Q.** Which IC50 (MDA-MB-231) does the source give for COc1cccc2c1C(=O)c1c(O)c3c(c(O)c1C2=O)C[C@@](O)(C(=O)CO)C[C@@H]3O[C@H]1C[C@H](N)[C@H](O)[C@H](C)O1 [DOXORUBICIN] here?
**A.** The IC50 was 2.86 µM.

**Q.** Which IC50 (MCF7) does the source give for COc1ccc(-c2nc(C(=O)O)cc3c2[nH]c2ccccc23)cc1 here?
**A.** The IC50 was 14.3 µM.

**Q.** What about the IC50 (MDA-MB-231) of the same compound?
**A.** The IC50 was 12.6 µM.

**Q.** Which results are given for Cc1nc(C(=O)OCCOCCOc2no[n+]([O-])c2S(=O)(=O)c2ccccc2)cc2c1[nH]c1ccccc12?
**A.** IC50 (MCF7): 5.89 µM; IC50 (MDA-MB-231): 7.67 µM

**Q.** Which IC50 (MCF7) does the source give for Cc1nc(C(=O)OCCCOc2no[n+]([O-])c2S(=O)(=O)c2ccccc2)cc2c1[nH]c1ccccc12 here?
**A.** The IC50 was 4.88 µM.

**Q.** What about the IC50 (MDA-MB-231) of the same compound?
**A.** Its IC50 is 2.24 µM.

**Q.** What does the source list for O=C(c1cc2c(cn1)[nH]c1ccccc12)N1CCN(CCOc2no[n+]([O-])c2S(=O)(=O)c2ccccc2)CC1?
**A.** IC50 (MCF7): 8.28 µM; IC50 (MDA-MB-231): 6.83 µM
